Results of several laboratories.
MET: Hepatocyte growth factor receptor (MET, Homo sapiens, UniProt P08581)

| Structure (SMILES) | target | effect on | action | method | concentration | endpoint | value |
| --- | --- | --- | --- | --- | --- | --- | --- |
| CN(CCCC(F)(F)F)c1nccc(-c2cnn3ncccc23)n1 | Hepatocyte growth factor receptor (MET, Homo sapiens, UniProt P08581, Y1235D) | binding | – | – | 1 µM | remaining binding | 100% |
| Cc1ccc(NC(=O)c2ccc(C)c(C(F)(F)F)c2)cc1C#Cc1nn(C2CCC(O)CC2)c2ncnc(N)c12 (stereo not shown) | Hepatocyte growth factor receptor (MET, Homo sapiens, UniProt P08581, M1250T) | cell-free assay | – | – | 10 µM | remaining signal | 136% |
| Cc1cnc(NC2CCOCC2)nc1-n1cnc(C(=O)NC(CN)c2cc(F)cc(Cl)c2)c1 (stereo not shown) | Hepatocyte growth factor receptor (MET, Homo sapiens, UniProt P08581, D1228N) | enzyme activity | inhibitor | radiometric | 1 µM | remaining activity | 97% |
| CNC(=O)c1cc2c(Oc3ccc(NC(=O)C4(C(=O)Nc5ccc(F)cc5)CC4)cc3)ccnc2cc1OC | Hepatocyte growth factor receptor (MET, Homo sapiens, UniProt P08581, D1228H) | enzyme activity | inhibitor | radiometric | 1 µM | inhibition | 103% |
| CC(=O)N1CCC(c2ccc(C(=O)NC(=N)N)cc2C(F)(F)F)CC1 | MET | cell-free assay | – | competition with immobilised ligand | 1 µM | remaining binding | 100% |
| Cc1cc(NC(=O)c2cccc3cc(-c4cccc5[nH]nc(N)c45)ccc23)ccc1F | Hepatocyte growth factor receptor (MET, Homo sapiens, UniProt P08581, Y1230C) | enzyme activity | inhibitor | – | 0.1 µM | activity vs control | 92% |
| COCCOc1nc(-c2ccc(Cl)nc2)nc2c1CN(C(=O)c1ncn3ccccc13)CC2 | MET | cell-free assay | – | competition with immobilised ligand | 0.1 µM | remaining binding | 100% |
| C[C@@H]1CCN(c2nccc(-c3cnn4ncccc34)n2)C1 | MET | binding | – | – | 1 µM | remaining binding | 84% |
| Nc1ncnc2occ(-c3ccc(NC(=O)Nc4cc(C(F)(F)F)ccc4F)cc3)c12 | MET | cell-free assay | – | – | 20 µM | remaining signal | 8.8% |
| COc1cc(-c2cn(C3CCc4c(F)cccc4N(CC(F)(F)F)C3=O)nn2)ccc1-n1cnc(C)c1 (stereo not shown) | MET | cell-free assay | – | competition with immobilised ligand | 1 µM | remaining binding | 100% |
